Data published in the RNAGym collection of RNA variant scans (doi:10.1126/science.aae0568).
Fewer inactive variants are shown than the library holds.

B1: tRNA (parent)
chain: GUUCCGUUGGCGUAAUGGUAACGCGUCUCCCUCCUAAGGAGAAGACUGCGGGUUCGAGUCCCGUACGGAACG

Variants of: B1
Test: yeast fitness relative to wild type (ratio to wild type); higher = fitter; tRNA-Arg(CCU), competitive growth, 37 C, YPD
Method in brief: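 Start and end populations of a pooled competition were compared by 100-nucleotide paired-end sequencing of gene amplicons. The Saccharomyces cerevisiae strains carried tRNA-Arg(CCU) gene variants at the native genomic locus, synthesised with a 3% per-site mutation rate at 69 sites, and competed in YPD at 37°C for 24 hours in six parallel replicates. Darwinian fitness relative to wild type was based on the change in genotype frequencies. Genotypes required ≥ 100 starting reads, and estimates < 0.5 were set to 0.5.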

| Variant | yeast fitness |
| --- | --- |
| C27A A43C C60A | ≤ 0.5 |
| C27A A65U G67C | 0.613 |
| U26C A36U A40U | 0.603 |
| U26C C29A C34A | ≤ 0.5 |
| U26G C27U G50C | ≤ 0.5 |
| U26C U32A C34U G38C G51A A57C | 0.653 |
| U26G A45G C46U U53G C66U A69U | 0.582 |
| U26C A36C A65U G68A | ≤ 0.5 |
| U26C C27U A36G | 0.72 |
| U26A G38C A45U C55U | ≤ 0.5 |
| U26A U32C A57C C62U | ≤ 0.5 |
| U26C C30A | 0.815 |
| U26C C30G | 0.651 |
| C27A A57U | 0.737 |
| C27A A57C | 0.669 |
| C27A A57G | 0.787 |
| U26C C66U | 0.823 |
| U26C C66G | 0.674 |
| U26G C34U C49A G51A A69U | ≤ 0.5 |
| C27A A45U C60G A65U | 0.54 |
| U26A C66A A69C | ≤ 0.5 |

| Variant | yeast fitness |
| --- | --- |
| U26G C34U A40G G51A | ≤ 0.5 |
| C27A C30U C33G | 0.634 |
| U26C G48A | 1.05 |
| U26G U28A | 0.62 |
| U26G U32A G63A | ≤ 0.5 |
| U26C G39A U59C | 0.604 |
| U26C C29U G63A | 0.672 |
| U26G C31G U32A | 0.691 |
| U26G C33A A42U C55G | 0.556 |
| U26C A40G A57C | 0.56 |
| U26A G67C | 0.829 |
| U26A G67U | 0.632 |
| U26G G48A C61U A70U | 0.68 |
| U26G G44C G58A G68C | 0.529 |
| U26C C34G A70C | ≤ 0.5 |
| C27A A45C G56C C60U G68U | ≤ 0.5 |
| C27A C29U | 0.766 |
| C27A C29A | 0.589 |
| C27A C29U A40G | ≤ 0.5 |
| U26G C31U U54A | 0.569 |
| U26C U35C G50C G52A | ≤ 0.5 |

| Variant | yeast fitness |
| --- | --- |
| C27A C30A U35C C46G | ≤ 0.5 |
| U26C C30U U47A G67U | ≤ 0.5 |
| U26A U64C | 0.856 |
| U26C C29G U35C | ≤ 0.5 |
| C27A A69C | 0.875 |
| U26C C49U | 0.833 |
| U26C C49A | 0.598 |
| C27A A37U C60U G63A | 0.707 |
| U26A G38C U47G G58A | ≤ 0.5 |
| U26C C31A G38C | 0.529 |
| C27A A42C A57G | ≤ 0.5 |
| U26C A43U G48C C60G | ≤ 0.5 |
| C27A A37C A43G C55G | ≤ 0.5 |
| U26G A65G | 0.971 |
| U26C A37U A57G | 0.658 |
| U26C C27A C34U G41A | ≤ 0.5 |
| U26G G44A | 0.87 |
| U26G C46U | 1.01 |
| U26G U35A A69G A70G | 0.732 |
| U26C G67A | 0.762 |
| U26C G67C | 0.833 |

| Variant | yeast fitness |
| --- | --- |
| U26A G41A | 0.818 |
| U26C A65C | 0.819 |
| U26C A65U | 0.896 |
| U26C A65G | 0.932 |
| U26G C34U G44C G56A | ≤ 0.5 |
| U26A C49U C61G | ≤ 0.5 |
| C27A A70G | 0.857 |
| U26C U47C | 0.952 |
| C27A A36U A37U A65G | ≤ 0.5 |
| U26C C29U | 0.869 |
| U26C C29G | 0.735 |
| U26C C29A | 0.664 |
| U26A G58A | 0.928 |
| U26A C62G | 0.69 |
| U26A C62U | 0.934 |
| U26C A36G | 0.856 |
| C27A A36G A42G C66U | ≤ 0.5 |
| U26C C46A C61U | ≤ 0.5 |
| U26A C49U G52C | ≤ 0.5 |
| U26A C60G | 0.691 |
